This is a sample that favours compounds with a hit; in the whole collection about 2.3% have one here.
V1aR counter = agonists of human V1a receptor, primary screen, counter-screen for OXTR agonist project, fluorescence, CHO-V1R cells. Vasopressin V1a receptor (Homo sapiens), P37288. activation, % at 3 µM. actives 0.25% (n = 320,000). Fluo-8 calcium fluorescence, agonist mode; 0% DMSO, 100% 3 nM vasopressin;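 active = activation above the mean activation of all tested compounds plus 3 SD, per screening run, cut at about 20% in these data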;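 note: signal is peak over basal fluorescence ratio across a 100 second FLIPR read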
Target sequence (P37288 whole entry, looked up): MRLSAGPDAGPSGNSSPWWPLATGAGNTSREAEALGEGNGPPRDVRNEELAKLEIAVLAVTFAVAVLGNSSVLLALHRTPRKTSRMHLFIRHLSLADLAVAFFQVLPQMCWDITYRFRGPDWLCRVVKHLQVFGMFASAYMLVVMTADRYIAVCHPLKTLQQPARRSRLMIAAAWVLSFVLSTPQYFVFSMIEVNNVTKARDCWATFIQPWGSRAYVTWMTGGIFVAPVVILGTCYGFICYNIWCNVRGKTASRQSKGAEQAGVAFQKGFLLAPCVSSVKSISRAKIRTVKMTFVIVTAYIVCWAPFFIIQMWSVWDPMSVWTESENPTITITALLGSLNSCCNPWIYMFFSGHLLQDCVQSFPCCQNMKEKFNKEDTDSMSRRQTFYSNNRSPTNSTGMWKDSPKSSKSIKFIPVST
TAAR1 agonist = human TAAR1 agonists, primary screen, Fluo-8 calcium fluorescence, CHO RD-HGA16 cells | vehicle wells 0%, saturating PEA agonist 100% | Trace amine-associated receptor 1 (Homo sapiens), Q96RJ0 | actives 0.99% (n = 360,000) | activation, % at 3 µM;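 active = activation above the mean activation of all test compounds in the run plus 3 SD, cut at about 38% in these data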
Target sequence (Q96RJ0 whole entry, looked up): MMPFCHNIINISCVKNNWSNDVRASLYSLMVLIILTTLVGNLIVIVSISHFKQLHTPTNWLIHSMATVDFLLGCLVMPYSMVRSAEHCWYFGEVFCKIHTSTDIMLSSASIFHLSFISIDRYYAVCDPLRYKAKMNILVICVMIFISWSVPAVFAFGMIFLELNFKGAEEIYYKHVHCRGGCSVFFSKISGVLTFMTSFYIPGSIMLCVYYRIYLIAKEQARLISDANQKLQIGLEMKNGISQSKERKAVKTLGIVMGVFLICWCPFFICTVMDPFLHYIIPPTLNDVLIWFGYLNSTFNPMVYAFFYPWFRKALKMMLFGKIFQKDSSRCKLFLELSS
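Test system: RD-HGA16 (CHO) cells co-expressing Gα16 and hTAAR1 / Benchmarks: DMSO vehicle as 0%, PEA at EC100 as 100% / Repeats: no replicates (n 1) / Measure: % activation from peak over basal fluorescence ratio, DMSO-to-PEA scaled / Timing: 17-24 h plating, Fluo-8 75 min 37 °C, 30 min RT / Technique: kinetic Fluo-8 calcium fluorescence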
TAAR1 antag = human TAAR1 antagonists, primary screen, Fluo-8 calcium fluorescence, CHO RD-HGA16 cells; actives 1.5% (n = 360,000); antagonist; Trace amine-associated receptor 1 (Homo sapiens), Q96RJ0; inhibition, % at 3 µM; AID 624466, 2012;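 active = inhibition above a per-plate cutoff, the mean inhibition of test compounds on that plate plus 3 SD, cut at about 49% in these data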
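Material: RD-HGA16 CHO cells with stable hTAAR1 and Gα16; Dosing: single nominal final test compound concentration of 3 µM; Schedule: seeding 17-24 h prior, 75-min 37 °C, 30-min RT dye loading; Detection: kinetic Fluo-8 calcium fluorescence measurement; Measure: % inhibition from peak post-agonist over basal fluorescence ratio; Benchmarks: vehicle and agonist controls.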
OXTR agonist = human OXTR agonists, primary screen, fluorescence, CHO-OTR cells, Fluo-8 calcium; Oxytocin receptor (Homo sapiens), P30559; Fluo-8 calcium fluorescence; normalized: DMSO 0%, oxytocin 100%; activation, % at 3 µM; actives 0.32% (n = 320,000);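 active = activation above the mean of all tested compounds plus 3 SD, cutoff set per screening run, cut at about 20% in these data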;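 note: peak over basal fluorescence ratio from a 100 s FLIPR kinetic read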
OXTR potentiator = human OXTR potentiators, primary screen, fluorescence, CHO-OTR cells, Fluo-8 calcium; Oxytocin receptor (Homo sapiens), P30559; Fluo-8 calcium fluorescence, potentiator mode; 0% = oxytocin EC15, 100% = EC100; activation, % at 3 µM; actives 0.061% (n = 320,000); AID 2445, 2010;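 active = activation above that plate's cutoff, the mean activation of tested compounds plus 3 SD, cut at about 6.6% in these data, passing the limit was not always enough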
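Assay system: CHO-OTR cells, human receptor / Also added: oxytocin at about EC15, sub-maximal agonist stimulus / Dosing: single dose, 3.0 µM nominal final compound concentration / Incubation: 6 min pre-incubation, 100 s read / Technique: Fluo-8 calcium dye fluorescence / Read-out: % activation vs EC15 and EC100 oxytocin / Benchmarks: EC15 oxytocin low, 75 nM oxytocin high / Replicates: singlicate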
V1aR agonist cf = V1a receptor agonists, calcium signal, confirmation, Fluo-8 calcium fluorescence, CHO-V1R cells | shares compounds with V1aR counter | agonist | activation, % at 3 µM | actives 20% (n = 180) | AID 434964, 2010;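 active = average activation exceeds primary screen hit cutoff, cut at about 21% in these data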;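 note: peak over basal fluorescence ratio during a 100 s FLIPR read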
OXTR ag counter = human OXTR agonists, counter-screen for V1R agonist project, fluorescence, CHO-OTR cells, triplicate; actives 10% (n = 180); Fluo-8 calcium fluorescence; activation, % at 3 µM; shares compounds with V1aR counter;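 active = mean activation over three repeats above the cutoff from the earlier oxytocin receptor agonist screen, cut at about 20% in these data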;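 note: peak over minimum fluorescence ratio within a 100 second FLIPR read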
nonsel antag count = nonselective antagonists in TAAR1 counter-screen cells, counter-screen for hTAAR1 antagonist project, cell-based, fluorescence, calcium. shares compounds with TAAR1 antag. counterscreen cell line, antagonist mode. inhibition, % at 3 µM. actives 77% (n = 2,400); in the data active = inhibition above about 22%;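 note: CHO-Ga16 host cells stimulated with ATP at an EC80 level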
TAAR1 antag conf = human TAAR1 antagonists, retest of hits, confirmation, cell-based, fluorescence | inhibition, % at 3 µM | shares compounds with TAAR1 antag | actives 40% (n = 2,400) | AID 651785, 2012 | TAAR1-expressing cells, fluorescence antagonist read-out; in the data active = inhibition above about 49%;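 note: CHO-Ga16 host cells challenged with agonist PEA near its EC80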
Ga16 ag counter-1 = calcium activation in Ga16-expressing cells, counter-screen for TAAR1 antagonist project, cell-based, fluorescence; AID 651953, 2012; actives 18% (n = 2,400); activation, % at 3 µM; shares compounds with TAAR1 antag; agonist counterscreen; in the data active = activation above about 12%
TAAR1 ag counter = TAAR1 activation by candidate antagonists – cell-based, fluorescence, counter-screen for TAAR1 antagonist project; activation, % at 3 µM; shares compounds with TAAR1 antag; actives 2% (n = 2,400); hTAAR1 cell line, agonist mode; in the data active = activation above about 37%;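 note: CHO cells stably expressing TAAR1 with calcium dye readout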
TAAR1 ag conf = human TAAR1 agonists, retest of hits, confirmation, Fluo-8 calcium fluorescence, CHO RD-HGA16 cells; shares compounds with TAAR1 agonist; scaled: DMSO 0%, maximal phenethylamine 100%; activation, % at 3 µM; actives 82% (n = 2,400);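 active = activation above a cutoff set at the run's mean compound activation plus 3 SD, cut at about 39% in these data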
Ga16 ag counter-2 = nonselective calcium mobilization agonists, CHO-Ga16 cells, counter-screen for hTAAR1 agonist project, cell-based, fluorescence, CHO-Ga16 parental line; shares compounds with TAAR1 agonist; Fluo-8 calcium fluorescence; normalized to maximal ATP response, DMSO zero; activation, % at 3 µM; actives 50% (n = 2,400); AID 651787, 2012;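 active = activation above the run cutoff, the mean activation over all tested wells plus 3 SD, cut at about 12% in these data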
TAAR1 desensitize = TAAR1 desensitization by agonist hits, confirmation, counter-screen for TAAR1 agonist project, cell-based, fluorescence, tachyphylaxis; shares compounds with TAAR1 agonist; CHO RD-HGA16 hTAAR1, Fluo-8 calcium, beta-PEA response inhibition; inhibition, % at 3 µM; actives 46% (n = 2,400); AID 651951, 2012;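 active = inhibition above the run cutoff, the mean inhibition of all test compounds plus 3 SD, cut at about 49% in these data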;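 note: beta-PEA stimulus applied at its EC80; loss of beta-PEA calcium signal after compound pretreatment read as receptor desensitization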
Ga16 nonsel ant = inhibition of ATP-evoked calcium response in CHO-Ga16 cells, counter-screen for TAAR1 agonist project, cell-based, fluorescence. shares compounds with TAAR1 agonist. CHO-Ga16 ATP-induced calcium, Fluo-8 fluorescence. inhibition, % at 3 µM. actives 39% (n = 2,400);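 active = inhibition above the plate's mean compound inhibition plus 3 SD, computed per plate, cut at about 22% in these data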
A number is an active result; i = inactive; nt = no result given.

SMILES	V1aR counter	TAAR1 agonist	TAAR1 antag	OXTR agonist	OXTR potentiator	V1aR agonist cf	OXTR ag counter	TAAR1 ag conf	Ga16 ag counter-2	TAAR1 desensitize	Ga16 nonsel ant	others
COc1ccc(CN2C[C@H](COCc3ccccc3)Oc3cccc(F)c3S2(=O)=O)cc1	nt	i	i	nt	nt	nt	nt	nt	nt	nt	nt
Cc1ccc(N2C(=O)CC(Sc3ncccn3)C2=O)cc1C (stereo not drawn)	nt	i	i	nt	nt	nt	nt	nt	nt	nt	nt
O=C(NCc1ccccc1)c1ccc(NC(=O)C2CCCC2)cc1	nt	i	i	nt	nt	nt	nt	nt	nt	nt	nt
Cc1ccc(C)c(Nc2c([N+](=O)[O-])ccc3nonc23)c1	22	72	i	i	i	i	i	66	40	i	i
Fc1cccc(NC(=S)NNc2c3ccccc3nc3ccccc23)c1	nt	i	53	nt	nt	nt	nt	nt	nt	nt	nt	nonsel antag count=40;TAAR1 antag conf=i;Ga16 ag counter-1=i;TAAR1 ag counter=i
CCOc1ccc(N2C(=O)CC(SC(=NC)Nc3cccc(OC)c3)C2=O)cc1 (stereo not drawn)	i	i	i	i	i	nt	nt	nt	nt	nt	nt
COc1cccc(/C=N/NC(=O)c2nnn(-c3nonc3N)c2-c2cccs2)c1	i	i	i	i	i	nt	nt	nt	nt	nt	nt
Oc1ccc(C=NCC2COc3ccccc3O2)cc1 (stereo not drawn)	i	nt	nt	i	i	nt	nt	nt	i	nt	i
O=C(/C=C/c1ccc(F)cc1)NC(=S)NNC(=O)[C@H]1C[C@@H]1c1ccccc1	26	132	82	i	i	i	i	88	99	72	66
CC(C)Sc1nc2c([nH]1)c(=N)ncn2Cc1ccccc1	i	i	i	i	i	nt	nt	nt	nt	nt	nt
N#Cc1cccc(NC(=O)CSc2ccc3c4c(cccc24)C(=O)c2ccccc2-3)c1	40.6	86.1	86.5	i	i	107.5	83.6	46.8	56.9	73.5	76.7
COc1ccc(CCn2c(C3CCCCC3)nc3c(c(=O)c4ccccc4n3C)c2=O)cc1	28	111	96	i	i	i	i	65	61	78	64
O=C(Cc1ccccc1)NNC(=O)Nc1cccc(Cl)c1	i	i	i	i	i	nt	nt	nt	nt	nt	nt
COc1ccc(CNC(=O)COc2ccc(S(=O)(=O)N3CCCCC3)cc2)cc1	i	i	i	i	i	nt	nt	nt	nt	nt	nt
O=C(Nc1ccc(N2CCOCC2)cc1)Nc1ccc(Cl)c(Cl)c1	20.6	65.5	90.3	i	i	i	i	40.2	29.8	89.2	62.3
COc1ccc(CC(=O)Nc2nc(-c3cc(OC)ccc3OC)cs2)cc1	i	i	55	i	i	nt	nt	nt	nt	nt	nt	nonsel antag count=22;TAAR1 antag conf=i;Ga16 ag counter-1=i;TAAR1 ag counter=i
Cc1ccc(S(=O)(=O)NCc2ccccc2Br)cc1	nt	i	i	nt	nt	nt	nt	nt	nt	nt	nt
CC(=O)N1CC2([N+](=O)[O-])CN(C(C)=O)CC([N+](=O)[O-])(C1)C2(C)C	i	i	i	i	i	nt	nt	nt	nt	nt	nt
CCCOc1ccc(-c2c(C(=O)N/N=C/c3ccncc3)nnn2-c2nonc2N)cc1	21.3	46.6	i	i	i	i	i	i	12.1	i	i
CCc1cc(=O)oc2cc(C)cc(OCC(=O)NCCc3c[nH]c4ccccc34)c12	i	i	68.8	i	i	nt	nt	nt	nt	nt	nt	nonsel antag count=29.1;TAAR1 antag conf=i;Ga16 ag counter-1=i;TAAR1 ag counter=i
O=C1c2ccccc2C(=O)N1CCC#Cc1ccc2cc(CCCO)oc(=O)c2c1	26.1	i	69.0	i	i	i	i	nt	nt	nt	nt	nonsel antag count=61.3;TAAR1 antag conf=75.5;Ga16 ag counter-1=23.8;TAAR1 ag counter=i
CCOC(=O)C1(Cc2ccccc2C)CCCN(C(=O)c2ccc3nccnc3c2)C1 (stereo not drawn)	i	i	67	i	i	nt	nt	nt	nt	nt	nt	nonsel antag count=24;TAAR1 antag conf=49;Ga16 ag counter-1=i;TAAR1 ag counter=i
O=C(Cc1ccc(Br)cc1)NNC(=O)Nc1ccc(Cl)cc1	i	i	i	i	i	nt	nt	nt	nt	nt	nt
COc1cccc(C(=O)Oc2cc(N)n(S(=O)(=O)c3ccc(C)cc3)n2)c1OC	28.0	63.7	i	i	i	i	i	50.5	14.3	i	i
CN1CCN(C2=C(NS(=O)(=O)c3cccs3)C(=O)c3ccccc3C2=O)CC1	i	i	i	i	i	nt	nt	nt	nt	nt	nt
